Published values collected from several papers.
Compare with care: the assays were run in different laboratories.
HLA class I histocompatibility antigen, A alpha chain: HLA class I histocompatibility antigen, A alpha chain (Homo sapiens, UniProt P04439)
BACE1: Beta-secretase 1 (BACE1, Homo sapiens, UniProt P56817)

Compound	target	assay	endpoint	result
CSCC[C@H](NC(=O)[C@@H](N)CCCNC(=N)N)C(=O)N[C@@H](Cc1ccccc1)C(=O)NCC(=O)N1CCC[C@H]1C(=O)N[C@H](C(=O)N[C@@H](CCC(N)=O)C(=O)N[C@H](C(=O)N[C@@H](Cc1ccc(O)cc1)C(=O)O)[C@@H](C)O)C(C)C	HLA class I histocompatibility antigen, A alpha chain	cell-free assay	IC50	45 nM
COc1cc2c(cc1OC)CN(CCc1ccc(NC(=O)c3cccc4c(=O)c5cccc(OC)c5[nH]c34)cc1)CC2	D(2) dopamine receptor (DRD2, Homo sapiens, UniProt P14416)	cell-free assay	Ki	943 nM
CCCC[C@H](NC(C)=O)C(=O)N[C@H]1CC(=O)NCCCC[C@@H](C(=O)N2CCC[C@@H]2C(=O)N[C@@H](C(=O)N2CCC[C@@H]2C(N)=O)C(C)C)NC(=O)[C@H](Cc2c[nH]c3ccccc23)NC(=O)[C@H](CCCNC(=N)N)NC(=O)[C@@H](Cc2ccccc2)NC(=O)[C@@H]2CCCN2C1=O	Melanocortin receptor 3 (MC3R, Homo sapiens, UniProt P41968)	cAMP, agonist	EC50	> 1000 nM
C=CCOc1ccc(C(=O)/C=C/c2cccc(F)c2)c(OS(=O)(=O)c2ccc(F)cc2)c1I	BACE1	enzyme activity, inhibitor, fluorescence	IC50	27800 nM
CSCC[C@H](NC(=O)[C@@H](N)CCCCN)C(=O)N[C@@H](Cc1c[nH]c2ccccc12)C(=O)NCC(=O)N[C@@H](CCCCN)C(=O)N1CCC[C@H]1C(=O)N[C@@H](CCSC)C(=O)N[C@H](C(=O)N[C@@H](Cc1ccccc1)C(=O)O)[C@@H](C)O	HLA class I histocompatibility antigen, A alpha chain	cell-free assay	IC50	213 nM
CCOC(=O)c1ccc(OC(=O)CCCCCN=C(N)N)cc1	Transmembrane protease serine 6 (Homo sapiens, UniProt Q8IU80)	enzyme activity, inhibitor	IC50	412 nM
C=CCOc1ccc(C(=O)/C=C/c2ccc(OC)cc2)c(OS(=O)(=O)c2ccccc2[N+](=O)[O-])c1I	BACE1	enzyme activity, inhibitor, fluorescence	IC50	23900 nM
COc1cc(C(F)(F)F)c(OC)cc1C1CCCNC1 (stereo not shown)	5-hydroxytryptamine receptor 2C (Htr2c, Mus musculus, UniProt P34968)	G protein activation, agonist, BRET	EC50	30.9 nM
C=CCOc1ccc(C(=O)/C=C/c2ccc(OC)cc2)c(OS(=O)(=O)c2ccc(OC)cc2)c1I	BACE1	enzyme activity, inhibitor, fluorescence	IC50	18200 nM
CC[C@H](C)[C@H](NC(=O)[C@@H](N)CCCNC(=N)N)C(=O)N[C@@H](Cc1ccc(O)cc1)C(=O)NCC(=O)N1CCC[C@H]1C(=O)N1CCC[C@H]1C(=O)N[C@@H](Cc1c[nH]cn1)C(=O)N[C@@H](CCC(N)=O)C(=O)N[C@@H](Cc1ccccc1)C(=O)O	HLA class I histocompatibility antigen, A alpha chain	cell-free assay	IC50	376 nM
